Source: PubChem (SRMLSC)
RAM network inh: blocks the yeast RAM network. inhibition, % at 50 µM. S. cerevisiae dse1pr::URA3 reporter, 5-FOA growth OD615, 2 d; analog-sensitive cbk1-as2 kinase mutant strain. 190,000 tested, 1.8% active;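 active = inhibition above a set limit, 3 SD over mean compound inhibition, cut at about 8.4% in these data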;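 also: inhibition rescues growth on 5-FOA so higher OD means more RAM inhibition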
Yeast lifespan up: extends the lifespan of yeast; S. cerevisiae growth with nicotinamide, OD615; deaD strain in restrictive glucose medium; inhibition of the nicotinamide effect, % at 10 µM; 130,000 tested, 0.68% active; AID 775;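 active = inhibition above a set limit, placed 3 SD over the median of all compounds, cut at about 26% in these data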
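assay system = DeaD-strain S. cerevisiae | measured by = absorbance at 615 nm | probe or stimulus = nicotinamide 1.5 mM | buffer or medium = CSMM-D glucose medium, restrictive | times = 48 h at 30 °C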
BB579 growth dn: chemicals that inhibit yeast BB579 growth in restrictive medium (lifespan-shortening candidates) | inhibition, % at 10 µM | 140,000 tested, 0.51% active | S. cerevisiae BB579 growth, OD615, 48 h;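 active = inhibition above a set limit, 3 SD over the mean compound inhibition, cut at about 44% in these data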
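Test system: S. cerevisiae DeaD strain BB579 yeast; Medium: restrictive CSMM-D medium; Compound: one dose, 10 µM compound with 0.25% DMSO; Incubation: 4 h cell preincubation, 48 h compound exposure, 30 °C humidified; Signal: OD at 615 nm; Benchmarks: amphotericin B at 10 µg/mL as positive control.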
Of the large screens only hits and unclear results are named; the others gave an inactive call. Only some compounds are listed: those with a hit (about 2.6% of all), similar ones and a draw of the others.

COC(=O)c1ccccc1NC(=O)COC(=O)c1ccccc1N=Nc1ccc(N(C)C)cc1	none
CC(NC(=O)C1CCC(CNS(=O)(=O)c2ccccc2)CC1)c1ccc2c(c1)OCCO2 (stereo unspecified)	none (no result: Yeast lifespan up, BB579 growth dn)
COc1ccc(NC(=O)CCC(=O)c2cccs2)cc1S(=O)(=O)Nc1ccccc1Cl	RAM network inh 10.0
COc1cc2c(cc1OC)C(c1cccs1)N(C(=S)NC(C)C)CC2 (stereo unspecified)	none (no result: Yeast lifespan up, BB579 growth dn)
CNC(=O)c1ccccc1Sc1ccccc1C#N	none (no result: Yeast lifespan up, BB579 growth dn)
Cc1cc(SCC(=O)c2cc3ccccc3o2)nc2ccccc12	RAM network inh 11.0
CNC(=S)N(Cc1ccc(OC)cc1)C1CC(=O)N(c2ccc(OC)cc2)C1=O (stereo unspecified)	RAM network inh 10 (no result: Yeast lifespan up)
Cc1cc(Br)ccc1NC(=O)CCSc1ccccc1	none
CC1CCCCN1CCCNC(=O)c1cc(Br)c(Br)[nH]1 (stereo unspecified)	none (no result: Yeast lifespan up, BB579 growth dn)
CC(=O)OCC1=C(C(=O)O)N2C(=O)C(NC(=O)CCn3nc(C(F)(F)F)c(Br)c3C3CC3)C2SC1 (stereo unspecified)	none (no result: Yeast lifespan up, BB579 growth dn)
O=C1NC(c2ccccn2)Nc2sc3c(c21)CCC3 (stereo unspecified)	BB579 growth dn 75
CCOC(=O)c1sc(NC(=O)CSc2nccc(C)n2)nc1C	RAM network inh 8.5 (no result: Yeast lifespan up, BB579 growth dn)
Cc1ccc(NC(=O)COC(=O)C2CC(=O)N(Cc3ccccc3)C2)cc1F (stereo unspecified)	none (no result: Yeast lifespan up, BB579 growth dn)
COc1ccc(/C=C/C(=O)C2C(=O)C=C(C)OC2=O)cc1O (stereo unspecified)	Yeast lifespan up 44
COc1ccc(S(=O)(=O)NCC2CCCN(C(=O)c3ccccc3)C2)cc1 (stereo unspecified)	none (no result: Yeast lifespan up, BB579 growth dn)
O=S(=O)(c1ccc(NC(=S)NN=C2CCCCC2)cc1)N1CCOCC1	none (no result: Yeast lifespan up, BB579 growth dn)
CCSC1=NSC2=NC(=O)/C(=C\c3coc4ccccc4c3=O)C(=N)N12	Yeast lifespan up 38
COc1ccc(Oc2nc(SC)nc3ccccc23)cc1	RAM network inh 11.3
CCc1n[nH]c(=S)n1/N=C/c1cc(Br)c(OC)cc1OC	none
CCOC(CNC(=O)Cc1c(C)nc2c(-c3ccccc3)c(C)nn2c1C)OCC	none (no result: Yeast lifespan up, BB579 growth dn)
COc1cccc(-n2c(=O)[nH]cc(C(=O)Nc3ccc4c(c3)OCCO4)c2=O)c1	RAM network inh 8.8
Cc1ccc(C)c(NC(=O)c2ccccc2O)c1	none
Cn1cc2cc([N+](=O)[O-])ccc2n1	none (no result: Yeast lifespan up, BB579 growth dn)
COc1cccc(OCCNC(=O)c2ccccc2Sc2ccccc2C#N)c1	none
O=C(COc1ccc(Br)cc1Cl)NC1CCCCC1	RAM network inh 8.9
Cc1csc(NC(=O)c2ccc3c(=O)n4c(nc3c2)CCCCC4)n1	none
Brc1ccccc1-n1nnc(-c2cccnc2)n1	none (no result: Yeast lifespan up, BB579 growth dn)
CCCNC(=O)NC1CCCc2ccccc21 (stereo unspecified)	none (no result: Yeast lifespan up, BB579 growth dn)
O=C(CN1c2ccccc2Sc2ccccc21)NNC(=S)Nc1ccc(Cl)cc1Cl	RAM network inh 11
CCOc1cc(/C=C\[N+](=O)[O-])ccc1OCC(=O)Nc1ccccc1C	Yeast lifespan up 92
Cc1ccc(C)c(N2CCN(S(=O)(=O)c3c(C)noc3/C=C/N(C)C)CC2)c1	Yeast lifespan up 36
COc1ccccc1NC(=O)Cn1c(CCC(=O)O)ccc1-c1ccc(C)cc1	none (no result: Yeast lifespan up, BB579 growth dn)
O=c1c2ccccc2c(/C=N/c2n[nH]c(CCCO)n2)c(O)n1-c1ccccc1Cl	RAM network inh 8.5 (no result: Yeast lifespan up, BB579 growth dn)
COc1ccc(Oc2ccc(/C=C/C(=O)c3ccc(O)cc3)cc2[N+](=O)[O-])cc1	RAM network inh 11
O=C(CSc1nc2cc(Cl)ccc2s1)c1cc2ccccc2o1	RAM network inh 9.4
CCN(CC)S(=O)(=O)c1ccc(C(=O)Oc2cc(C)[nH]c(=O)c2[N+](=O)[O-])cc1	none (no result: Yeast lifespan up, BB579 growth dn)
CCCN1CC(O)=C(C#N)C1=O	none (no result: Yeast lifespan up, BB579 growth dn)
CCCn1c(SCc2ccon2)nc2ccccc2c1=O	none
Brc1ccc(-c2ccc(/C=N/Nc3nc4ccccc4[nH]3)o2)cc1	none
CC(C)(C)C(=O)/C=c1\s/c(=C\c2ccc(-c3ccc([N+](=O)[O-])cc3)o2)c(=O)n1CC(=O)NC(N)=O	none (no result: Yeast lifespan up, BB579 growth dn)
CCCNC(=O)CSc1nc2[nH]ncc2c(=O)[nH]1	none (no result: Yeast lifespan up, BB579 growth dn)
O=C(NCc1cccnc1)C(=O)NCC1OCCCN1S(=O)(=O)c1ccccc1 (stereo unspecified)	none
COc1ccccc1NC(=O)CSc1nnc(CCNC(=O)c2ccc(C)cc2)n1C	none (no result: Yeast lifespan up, BB579 growth dn)
CC1CCCCC1NCC(=O)NCc1ccc(F)cc1 (stereo unspecified)	none (no result: Yeast lifespan up, BB579 growth dn)
O=C(COc1ccc(Br)cc1Br)NC1CCCC1	none (no result: Yeast lifespan up, BB579 growth dn)
COc1ccc(CC(=O)Nc2nc(-c3cc(OC)ccc3OC)cs2)cc1	none (no result: Yeast lifespan up, BB579 growth dn)
CCOC(=O)C1CCN(c2ncnc3c2nnn3Cc2ccccc2Cl)CC1	RAM network inh 8.4 (no result: Yeast lifespan up, BB579 growth dn)
O=C(Nc1nccs1)c1c(O)c2cccc3c2n(c1=O)CCC3	Yeast lifespan up 30
CCSc1nc(C2CC2)cc(-c2cccs2)c1C#N	none
Nc1nc2nc(-c3cccs3)cc(C(F)(F)F)n2n1	none (no result: Yeast lifespan up, BB579 growth dn)
CCc1cc2c3c(c1)C1(C(=O)N3C(C)(C)C=C2C)C(C#N)=C(N)Oc2[nH]c(=O)[nH]c(=O)c21 (stereo unspecified)	none (no result: Yeast lifespan up, BB579 growth dn)
Cc1cccc(C2(c3cccc(C)c3)CC2C(=O)Nc2ccc([N+](=O)[O-])cc2O)c1 (stereo unspecified)	none
CCOC(=O)N1CCC(NC(=O)c2cc(C(=O)NCC(OC)OC)ccc2CO)CC1	none
CCCc1cc(=O)oc2cc(C)c(CN3CCCC3)c(O)c12	Yeast lifespan up 35
O=C(N/N=C1/SCC(=O)N1Cc1ccco1)c1ccccc1F	none (no result: Yeast lifespan up, BB579 growth dn)
O=C(/C=C/c1ccccc1Cl)c1ccccc(=O)c1O	BB579 growth dn 99
CCOc1cc(Br)c(Br)c(C=Nc2ccc(NC(C)=O)cc2)c1O	Yeast lifespan up 49
C=CCSC1=N/C(=C\c2sccc2C)C(=O)S1	RAM network inh 9.4
Nc1ccc(SCC(=O)Nc2cccc([N+](=O)[O-])c2)cc1	none (no result: Yeast lifespan up, BB579 growth dn)
COc1ccc(/C=N/N(C(C)=O)c2nc(-c3ccc(C)cc3)cs2)cc1	RAM network inh 9.3
Cc1ccc(NC(=O)CSc2nnc(C(F)(F)F)n2C)cc1[N+](=O)[O-]	none
Cc1nc2c(ccc3nc(NC(=O)Cc4ccccc4)sc32)s1	RAM network inh 11.4
C#CCN(C(=O)CC1C(=O)NCCN1C/C=C/c1ccccc1)C1CCCCC1 (stereo unspecified)	none (no result: Yeast lifespan up, BB579 growth dn)
CCOC(=O)c1ccc(NC(=O)CN2C(=O)C(CC)SC(CC)C2=O)cc1 (stereo unspecified)	RAM network inh 9.6
Cc1cccc(-c2ncc(CN3CCN(CCC(C)C)C(CCO)C3)cn2)c1 (stereo unspecified)	none (no result: Yeast lifespan up, BB579 growth dn)
COCc1cc(=O)[nH]c(Sc2c(-c3ccccc3)c3ccc(Cl)cc3[nH]c2=O)n1	none
CN1CCN(c2ccc(S(=O)(=O)N3CCCCC3)cc2NC(=O)c2ccc(F)cc2F)CC1	none
c1ccc(C(c2ccccc2)c2noc(CN3CCC(c4ccncc4)CC3)n2)cc1	none (no result: Yeast lifespan up, BB579 growth dn)
O=C(CSc1nccc(=O)[nH]1)NN(c1ccccc1)c1ccccc1	none (no result: Yeast lifespan up, BB579 growth dn)
COc1ccc(/C=N/OCC(=O)NC(c2ccccc2)c2ccccc2)cc1OC	none
CC(C)N(C(=O)CSc1nnc(CN2CCCCCC2=O)n1-c1ccccn1)C(C)C	none
O=[N+]([O-])c1ccc(N/N=C/c2ccc[nH]2)cc1	RAM network inh 8.9, BB579 growth dn 87
COc1ccc2c(c1)CC/C(=C\C=C\c1ccccc1OC)C2=O	none (no result: Yeast lifespan up)
O=C(Nc1nc2ccccc2[nH]1)c1ccc(F)cc1	none
CS(=O)(=O)N1CCC(C(=O)NCc2ccc3c(c2)OCO3)CC1	none (no result: Yeast lifespan up, BB579 growth dn)
O=C(Nc1ccccc1-c1ccccc1)C(c1ccccc1)c1ccccc1	none
